Values after ≈ are worked out from the molar mass of the structure shown.
Tests used:
Candida albicans [1] = test: Antifungal activity against Candida albicans SC5314 assessed as inhibition of fungal growth at 100 ug/ml incubated for 24 hrs by spotting assay relative to control; format: functional; design: scale not given: the % may be the effect or the level left; settings: dose 100 µg/ml
Outline: (§1)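 Spotting screen: SDA plates streaked with 0.1 ml culture at 10^4 CFU ml−1, 5 μl of compound applied, 24 h at 37 °C. C. albicans SC5314 or C. auris clinical isolate kept on SDA at 37 °C. Growth inhibition judged against untreated control.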

[Candida] auris [2] = Antifungal activity against Candida auris clinical isolate assessed as inhibition of fungal growth at 100 ug/ml incubated for 24 hrs by spotting assay relative to control; format: functional, Candidozyma auris; design: scale not given: the % may be the effect or the level left; settings: dose 100 µg/ml; outline: as §1
Candida albicans [3] = test: Antifungal activity against Candida albicans SC5314 assessed as inhibition of fungal growth incubated for 24 hrs by microdilution assay; format: functional
Outline: (§2)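 Broth microdilution per CLSI. Inoculum 10^5 CFU mL−1, compounds at 1, 3, 5, 10, 25, 50, 100 and 200 μg ml−1, 37 °C for 24 h. Turbidity read at 570 nm. MIC50 is the concentration giving 50% growth inhibition, from curve fitting. Triplicate.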

[Candida] auris [4] = Antifungal activity against Candida auris clinical isolate assessed as inhibition of fungal growth incubated for 24 hrs by microdilution assay; format: functional; settings: Candidozyma auris; outline: as §2
[5] = Cytotoxicity against human F180 cells assessed as cell growth inhibition at 6 times MIC50 against Candida albicans SC5314 incubated for 48 hrs by SRB assay; format: toxicity, cell-based; settings: f180, 48 h
Outline: (§3)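 SRB assay on normal human skin fibroblasts F-180 in DMEM with 15% FBS, 37 °C, 5% CO2. Seeded 20 000 cells/well and left overnight, then compounds at 10, 20 and 30 μg ml−1 for 48 h; DMSO vehicle ≤0.1%. TCA fixation, 0.4% SRB stain, dye solubilised in 10 mM Tris, OD 492 nm. Six repeats.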

[6] = Cytotoxicity against human F180 cells assessed as cell growth inhibition at 1 times MIC50 against Candida auris incubated for 48 hrs by SRB assay; format: toxicity, cell-based; settings: f180, 48 h; outline: as §3
[7] = Cytotoxicity against human F180 cells assessed as cell growth inhibition at 10 times MIC50 against Candida albicans SC5314 incubated for 48 hrs by SRB assay; format: toxicity, cell-based; settings: f180, 48 h; outline: as §3
[8] = Cytotoxicity against human F180 cells assessed as cell growth inhibition at 15 times MIC50 against Candida auris incubated for 48 hrs by SRB assay; format: toxicity, cell-based; settings: f180, 48 h; outline: as §3
Candida albicans [9] = test: Potency index, ratio of fluconazole MIC50 to test compound MIC50 for antifungal activity against Candida albicans SC5314 assessed as inhibition of fungal growth incubated for 24 hrs by microdilution assay; format: functional
Outline: (§4)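 MIC50 ratio. MIC50 of fluconazole and of compound by broth microdilution: 10^5 CFU mL−1 inoculum, 1–200 μg ml−1, 37 °C for 24 h, turbidity at 570 nm, triplicate. Ratio taken as fluconazole MIC50 over compound MIC50.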

[Candida] auris [10] = Potency index, ratio of fluconazole MIC50 to test compound MIC50 for antifungal activity against Candida auris clinical isolate assessed as inhibition of fungal growth incubated for 24 hrs by microdilution assay; format: functional, Candidozyma auris; outline: as §4
[11] = biological target: T1, Lanosterol 14-alpha demethylase (Candida albicans (strain SC5314 / ATCC MYA-2876) (Yeast), UniProt P10613); test: Inhibition of candida albicans CYP51 using 7-ethoxyresorufin as fluorescent substrate incubated for 10 mins in the presence of NADPH by fluorescence based spectroscopic microtiter plate reader analysis
Outline: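 CaCYP51 bactosomes in pH 7.4 phosphate buffer with 5 mM MgCl2 and the substrate 7-ethoxyresorufin. Inhibitor at 0, 0.1, 1, 10 and 100 μg ml−1. Started with 4 mM NADPH, shaken 10 min at 37 °C under yellow light. Resorufin read every 30 s (ex 572/em 604 nm). IC50 from curve fitting; fluconazole positive control.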

[12] = biological target: T1, Lanosterol 14-alpha demethylase; test: Potency index, ratio of fluconazole IC50 to test compound IC50 for inhibition of Candida albicans CYP51 using 7-ethoxyresorufin as fluorescent substrate incubated for 10 mins in the presence of NADPH by fluorescence based spectroscopic microtiter plate reader analysis
Outline: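 Ratio of fluconazole IC50 to compound IC50 against CaCYP51. Bactosomes with 7-ethoxyresorufin in pH 7.4 phosphate, 5 mM MgCl2. Inhibitor at 0–100 μg ml−1. Reaction started with 4 mM NADPH, 10 min at 37 °C, resorufin fluorescence ex 572/em 604 nm.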

Cytochrome P450 3A4 = Cytochrome P450 3A4 (Homo sapiens, UniProt P08684); test: Inhibition of human CYP3A4 using luciferin-IPA as substrate preincubated for 10 mins followed by NADPH addition and measured after 30 mins by luminescence based assay; format: ADME
[13] = test system: CYP3A4 vs Candida albicans CYP51; test: Selectivity index, ratio of IC50 for inhibition of human CYP3A4 using luciferin-IPA as substrate to IC50 for inhibition of candida albicans CYP51 using 7-ethoxyresorufin as fluorescent substrate; format: toxicity; settings: probe luciferin-IPA (CYP3A4), 7-ethoxyresorufin (CYP51)
[14] = biological target: T1, Lanosterol 14-alpha demethylase; test: Inhibition of Candida albicans CYP51 assessed as ergosterol level incubated for 18 hrs by GC/MS analysis relative to control
Outline: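 C. albicans colony grown in SDB 18 h at 37 °C with compound at its MIC50; untreated cells as negative control. Washed, normalized cells saponified in 60% alcoholic KOH, 80 °C 1 h. Sterols hexane-extracted, silylated (MSTFA/TMCS), analysed by GC-MS with ergosterol standard for retention time. Content expressed as AUC treated/AUC untreated × 100.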

[15] = Cytotoxicity against human F180 cells assessed as cell growth inhibition at 60 times MIC50 against Candida albicans SC5314 incubated for 48 hrs by SRB assay; format: toxicity, cell-based; settings: f180, 48 h; outline: as §3
[16] = Cytotoxicity against human F180 cells assessed as cell growth inhibition at 37.5 times MIC50 against Candida auris incubated for 48 hrs by SRB assay; format: toxicity, cell-based; settings: f180, 48 h; outline: as §3
[17] = Cytotoxicity against human F180 cells assessed as cell growth inhibition at 3 times MIC50 against Candida albicans SC5314 incubated for 48 hrs by SRB assay; format: toxicity, cell-based; settings: f180, 48 h; outline: as §3
[18] = Cytotoxicity against human F180 cells assessed as cell growth inhibition at 2.3 times MIC50 against Candida auris incubated for 48 hrs by SRB assay; format: toxicity, cell-based; settings: f180, 48 h; outline: as §3

T1 sequence (P10613 whole entry): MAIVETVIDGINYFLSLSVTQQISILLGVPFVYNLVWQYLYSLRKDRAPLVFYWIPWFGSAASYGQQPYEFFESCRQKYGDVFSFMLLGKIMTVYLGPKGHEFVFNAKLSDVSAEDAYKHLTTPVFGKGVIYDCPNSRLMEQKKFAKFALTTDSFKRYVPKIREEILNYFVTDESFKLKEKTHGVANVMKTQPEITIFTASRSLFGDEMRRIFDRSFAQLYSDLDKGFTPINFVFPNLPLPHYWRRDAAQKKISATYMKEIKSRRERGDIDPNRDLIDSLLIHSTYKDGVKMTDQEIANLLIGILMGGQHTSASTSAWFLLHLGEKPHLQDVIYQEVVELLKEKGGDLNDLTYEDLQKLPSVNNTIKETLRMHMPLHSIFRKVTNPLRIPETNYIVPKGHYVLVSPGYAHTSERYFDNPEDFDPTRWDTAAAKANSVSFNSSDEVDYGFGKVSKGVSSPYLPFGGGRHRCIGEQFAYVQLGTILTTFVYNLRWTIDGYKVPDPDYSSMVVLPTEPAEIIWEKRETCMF
Sequence of Cytochrome P450 3A4 (P08684 whole entry): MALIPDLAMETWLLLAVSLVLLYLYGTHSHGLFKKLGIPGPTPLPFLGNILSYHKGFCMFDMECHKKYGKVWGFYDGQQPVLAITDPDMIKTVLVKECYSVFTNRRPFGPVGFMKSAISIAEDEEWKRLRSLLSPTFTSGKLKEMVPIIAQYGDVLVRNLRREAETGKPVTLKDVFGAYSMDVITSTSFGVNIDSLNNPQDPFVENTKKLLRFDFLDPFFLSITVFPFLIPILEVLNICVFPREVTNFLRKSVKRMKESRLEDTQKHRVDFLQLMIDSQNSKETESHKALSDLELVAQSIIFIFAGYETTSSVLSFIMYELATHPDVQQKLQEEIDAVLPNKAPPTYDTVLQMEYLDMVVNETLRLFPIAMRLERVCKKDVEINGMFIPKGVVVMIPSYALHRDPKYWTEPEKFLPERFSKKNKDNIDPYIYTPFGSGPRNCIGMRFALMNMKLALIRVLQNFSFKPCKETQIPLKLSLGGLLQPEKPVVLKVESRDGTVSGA

SMILES	Activity (Candida albicans [1])	Activity ([Candida] auris [2])	MIC50 (Candida albicans [3])	MIC50 ([Candida] auris [4])	Activity [5]	Activity [6]	Activity [7]	Activity [8]	Ratio (Candida albicans [9])	Ratio ([Candida] auris [10])	IC50 [11]	Ratio IC50 [12]	IC50 (Cytochrome P450 3A4)	selectivity ratio [13]	inhibition (INH) [14]	Activity [15]	Activity [16]	Activity [17]	Activity [18]
COc1cccc(Nc2nnc(-c3ccc(C(C)(C)C)cc3)o2)c1	57%	86%	5 µg/mL (≈ 15.5 µM)	30 µg/mL (≈ 92.8 µM)	Non-Toxic	Non-Toxic	–	–	–	–	–	–	–	–	–	–	–	–	–
CC(C)c1ccc(-c2nnc(Nc3ccc(F)cc3)o2)cc1	80%	40%	3 µg/mL (≈ 10.1 µM)	2.08 µg/mL (≈ 7 µM)	–	–	Non-Toxic	Non-Toxic	–	–	–	–	–	–	–	–	–	–	–
CC(C)(C)c1ccc(-c2nnc(Nc3ccc(Cl)cc3)o2)cc1	99.3%	99%	0.5 µg/mL (≈ 1.53 µM)	0.8 µg/mL (≈ 2.44 µM)	–	–	–	–	50	750	2.75 µM	10	> 30500 µM	> 10000	70.3%	Non-Toxic	Non-Toxic	–	–
COc1cccc(Nc2nnc(-c3ccc(C(C)C)cc3)o2)c1	83%	85%	10 µg/mL (≈ 32.3 µM)	12 µg/mL (≈ 38.8 µM)	–	–	–	–	–	–	–	–	–	–	–	–	–	Non-Toxic	Non-Toxic
OC(Cn1cncn1)(Cn1cncn1)c1ccc(F)cc1F [FLUCONAZOLE]	–	–	25 µg/mL (≈ 81.6 µM)	600 µg/mL (≈ 1960 µM)	–	–	–	–	–	–	29 µM	–	–	–	35.6%	–	–	–	–

From ChEMBL document CHEMBL5104214, “Efficient selective targeting of Candida CYP51 by oxadiazole derivatives designed from plant cuminaldehyde” (RSC Med Chem, 2022)
